Test results: ChEMBL document CHEMBL1125486, “Inhibitors of blood platelet cAMP phosphodiesterase. 3. 1,3-Dihydro-2H-imidazo[4,5-b]quinolin-2-one derivatives with enhanced aqueous solubility” (J Med Chem, 1992)
In brackets after ≈: the same amount, converted by molar mass.

Legend:
Homo sapiens [1] = species on record: Homo sapiens; assay: Inhibition of ADP-induced aggregation of human platelets; assay type: functional
[2] = Aqueous solubility; assay type: physicochemical; settings: water; read-out: S
Summary of the method: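 Water (0.5 mL) added to 10 mg compound at room temperature, diluted up to […] unless dissolution occurred.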

Phosphodiesterase 3 [3] = target: T1, Phosphodiesterase 3 (Homo sapiens, UniProt Q14432+Q13370); assay: Inhibition of human platelet c-AMP phosphodiesterase PDE 3
Homo sapiens [4] = species on record: Homo sapiens; assay: Inhibition of ADP induced aggregation of human platelets after 15 min of incubation of the drug with PRP prior to the addition of ADP; assay type: functional; settings: 0.25 h
Phosphodiesterase 3 [5] = target: T1, Phosphodiesterase 3; assay: Inhibition of human platelet cAMP Phosphodiesterase PDE 3
Summary of the method: (§1)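 Human platelet cAMP PDE enzyme preparation; IC50 read from plots of cAMP hydrolysis against compound concentration; mean of duplicate determinations; BMY 20844 positive control.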

Oryctolagus cuniculus [6] = assay: Inhibition of laser induced thrombus formation in microvasculature of rabbit ear chamber at dose of 0.03 mg/kg; assay type: functional
Summary of the method: (§2)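 Conscious rabbits, laser-induced microvessel thrombosis, oral dosing; 10 trials 2 h post-dose compared with 10 predose trials in same rabbit; mean thrombus area, % inhibition; at least three rabbits per compound.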

Oryctolagus cuniculus [7] = assay: Inhibition of laser induced thrombus formation in microvasculature of rabbit ear chamber at a dose of 0.3 mg/kg; assay type: functional; summary of the method: as §2
Oryctolagus cuniculus [8] = assay: Inhibition of laser induced thrombus formation in microvasculature of rabbit ear chamber at a peroral dose of 0.1 mg/kg; assay type: functional; settings: route oral; summary of the method: as §2
Oryctolagus cuniculus [9] = assay: Inhibition of laser induced thrombus formation in microvasculature of rabbit ear chamber at a peroral dose of 3 mg/kg; assay type: functional; settings: route oral; summary of the method: as §2
Oryctolagus cuniculus [10] = assay: Inhibition of laser induced thrombus formation in microvasculature of rabbit ear chamber at a peroral dose of 1 mg/kg; assay type: functional; settings: route oral; summary of the method: as §2
[11] = Solubility in 0.25 N HCl solution; assay type: physicochemical; settings: read-out: S
Summary of the method: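 Solubility tested as for water, 0.5 mL solvent on 10 mg solid at room temperature with up to […] dilution, but in 0.25 N HCl solution.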

Phosphodiesterase 3 [12] = target: T1, Phosphodiesterase 3; assay: Inhibition of human platelet cAMP phosphodiesterase PDE 3; summary of the method: as §1
Oryctolagus cuniculus [13] = species on record: Oryctolagus cuniculus; assay: Inhibition of laser induced thrombus formation in microvasculature of rabbit ear chamber; assay type: functional, organism-based; summary of the method: as §2

Row | Structure (SMILES) | EC50 (Homo sapiens [1]) | solubility [2] | IC50 (Phosphodiesterase 3 [3]) | other results
1 | O=C(CCCOc1ccc2[nH]c3nc(O)nc-3cc2c1)N1CCN(CCC2CCCCC2)CC1 | 54 nM | < 10000 µg/mL | 0.2 nM | 
2 | O=C(CCCCCOc1ccc2[nH]c3nc(O)nc-3cc2c1)N1CCN(CC2CCCCC2)CC1 | 710 nM | > 10000 µg/mL | 0.6 nM | 
3 | O=C(O)C1CCN(c2ccc3[nH]c4nc(O)nc-4cc3c2)CC1 | 30200 nM | < 10000 µg/mL | 20 nM | 
4 | O=C(CCCOc1ccc2[nH]c3nc(O)nc-3cc2c1)NCCN1CCCCC1 | 4500 nM | > 20000 µg/mL | 4 nM | 
5 | O=C(CCCOc1ccc2[nH]c3nc(O)nc-3cc2c1)N1CCN(CC2CCCCO2)CC1 (stereo not given) | 2020 nM | > 10000 µg/mL | 0.7 nM | 
6 | CN(C(=O)C1CCN(c2ccc3[nH]c4nc(O)nc-4cc3c2)CC1)C1CCCCC1 | > 37000 nM | < 10000 µg/mL |  | 
7 | O=C(CCCOc1ccc2[nH]c3nc(O)nc-3cc2c1)N1CCN(CC2CCCCC2)CC1 | 510 nM | > 10000 µg/mL | 0.4 nM | IC50 (Homo sapiens [4]): 100 nM
8 | Oc1nc2cc3cc(N4CCCC4)ccc3[nH]c-2n1 | 2030 nM | < 10000 µg/mL |  | 
9 | O=C(CCCOc1ccc2[nH]c3nc(O)nc-3cc2c1)NC1CCN(Cc2ccccc2)CC1 | 3700 nM | > 20000 µg/mL | 0.7 nM | 
10 | O=C(CCCOc1ccc2[nH]c3nc(O)nc-3cc2c1)N1CCN(Cc2ccc(Cl)cc2)CC1 | 170 nM | < 10000 µg/mL | 2 nM | 
11 | Cn1c(O)nc2nc3ccc(OCCCC(=O)N4CCN(CC5CCCCC5)CC4)cc3cc21 | > 58100 nM | > 10000 µg/mL | 80 nM | 
12 | O=C(CCCOc1ccc2[nH]c3nc(O)nc-3cc2c1)N1CCN(CCc2ccccc2)CC1 | 190 nM | < 10000 µg/mL | 2 nM | 
13 | Oc1nc2cc3cc(N4CCOCC4)ccc3[nH]c-2n1 | 250 nM | < 10000 µg/mL | 20 nM | 
14 | COCCN1CCN(C(=O)CCCOc2ccc3[nH]c4nc(O)nc-4cc3c2)CC1 | 20800 nM | > 10000 µg/mL | 7 nM | 
15 | O=C1CN2Cc3cc(OCCCC(=O)N4CCN(Cc5ccccc5)CC4)ccc3N=C2N1 | 4150 nM | > 5000 µg/mL | 8 nM | 
16 | O=C(CCCOc1ccc2[nH]c3nc(O)nc-3cc2c1)N1CCN(Cc2ccsc2)CC1 | 380 nM | > 10000 µg/mL | 0.7 nM | 
17 | O=C(CCCOc1ccc2[nH]c3nc(O)nc-3cc2c1)N1CCN(CCc2ccccc2C(F)(F)F)CC1 | 110 nM | < 10000 µg/mL | 0.3 nM | 
18 | O=C(CCCOc1ccc2[nH]c3nc(O)nc-3cc2c1)N1CCN(c2ccccn2)CC1 | 670 nM | > 10000 µg/mL | 5 nM | 
19 | O=C(CCCOc1ccc2[nH]c3nc(O)nc-3cc2c1)N1CCN(c2cccc(C(F)(F)F)c2)CC1 | 720 nM | < 10000 µg/mL | 0.6 nM | 

Row | Structure (SMILES) | EC50 (Homo sapiens [1]) | solubility [2] | IC50 (Phosphodiesterase 3 [3]) | other results
20 | O=C(CCCOc1ccc2[nH]c3nc(O)nc-3cc2c1)N1CCN(CC(=O)N2CCCC2)CC1 | > 56500 nM | > 10000 µg/mL |  | IC50 (Phosphodiesterase 3 [5]): 6 nM
21 | O=C(CCCOc1ccc2[nH]c3nc(O)nc-3cc2c1)N1CCC(N2CCCCC2)CC1 | 11400 nM | > 10000 µg/mL | 5 nM | 
22 | O=C(CCCOc1ccc2[nH]c3nc(O)nc-3cc2c1)N1CCN(Cc2ccccc2)CC1 |  | > 10000 µg/mL | 0.7 nM | inhibition in vivo at 0.03 mg/kg (Oryctolagus cuniculus [6]): 41%; inhibition in vivo at 0.3 mg/kg (Oryctolagus cuniculus [7]): 64%; inhibition in vivo at 0.1 mg/kg (Oryctolagus cuniculus [8]): 50%
23 | Oc1nc2cc3cc(N4CCCCC4)ccc3[nH]c-2n1 | 900 nM | > 10000 µg/mL |  | inhibition in vivo at 3 mg/kg (Oryctolagus cuniculus [9]): 59%; inhibition in vivo at 1 mg/kg (Oryctolagus cuniculus [10]): 32%
24 | CCC(CC)CN1CCN(C(=O)CCCOc2ccc3[nH]c4nc(O)nc-4cc3c2)CC1 | 430 nM | > 10000 µg/mL | 1 nM | 
25 | O=C(c1ccccc1)N1CCN(c2ccc3[nH]c4nc(O)nc-4cc3c2)CC1 | 6820 nM | < 10000 µg/mL | 600 nM | 
26 | CCOC(=O)N1CCN(c2ccc3[nH]c4nc(O)nc-4cc3c2)CC1 | 3520 nM | < 10000 µg/mL | 700 nM | 
27 | O=C(CCCOc1ccc2[nH]c3nc(O)nc-3cc2c1)N1CCN(Cc2ccc(F)cc2)CC1 | 530 nM | > 10000 µg/mL | 2 nM | 
28 | CN1CCCC1CCNC(=O)CCCOc1ccc2[nH]c3nc(O)nc-3cc2c1 (stereo not given) | 79800 nM |  | 20 nM | solubility [11]: > 10000 µg/mL
29 | CN1CCN(C(=O)CCCOc2ccc3[nH]c4nc(O)nc-4cc3c2)CC1 | 8900 nM | > 20000 µg/mL | 7 nM | 
30 | CCN(CC)c1ccc2[nH]c3nc(O)nc-3cc2c1 | 1420 nM | > 10000 µg/mL |  | IC50 (Phosphodiesterase 3 [12]): 70 nM
31 | CCOC(=O)CN1CCN(C(=O)CCCOc2ccc3[nH]c4nc(O)nc-4cc3c2)CC1 | 2440 nM | > 10000 µg/mL | 2 nM | 
32 | CN(CCc1ccccn1)C(=O)CCCOc1ccc2[nH]c3nc(O)nc-3cc2c1 | 12400 nM | > 10000 µg/mL | 4.5 nM | 
33 | O=C(CCCOc1ccc2[nH]c3nc(O)nc-3cc2c1)N1CCN(CC2CCCCCC2)CC1 | 290 nM | < 10000 µg/mL | 0.2 nM | 
34 | CC(C)CN1CCN(C(=O)CCCOc2ccc3[nH]c4nc(O)nc-4cc3c2)CC1 | 2430 nM | > 10000 µg/mL | 1 nM | 
35 | O=C(CCCOc1ccc2[nH]c3nc(O)nc-3cc2c1)N1CCN(c2ncccn2)CC1 | 1220 nM | > 10000 µg/mL | 7 nM | 
36 | O=C(CCCOc1ccc2[nH]c3nc(O)nc-3cc2c1)N1CCNCC1 | 53700 nM | > 10000 µg/mL | 40 nM | 
37 | COc1ccc(C(=O)N2CCN(c3ccc4[nH]c5nc(O)nc-5cc4c3)CC2)cc1OC | 37900 nM | < 10000 µg/mL |  | 
38 | O=C(CCCCOc1ccc2[nH]c3nc(O)nc-3cc2c1)N1CCN(CC2CCCCC2)CC1 | 51 nM | > 10000 µg/mL | 0.03 nM | IC50 (Oryctolagus cuniculus [13]): 0.03 mg/kg; inhibition in vivo at 0.1 mg/kg (Oryctolagus cuniculus [8]): > 50%

Row | Structure (SMILES) | EC50 (Homo sapiens [1]) | solubility [2] | IC50 (Phosphodiesterase 3 [3]) | other results
39 | O=C(CCCOc1ccc2[nH]c3nc(O)nc-3cc2c1)N1CCN(Cc2cccc(C(F)(F)F)c2)CC1 | 920 nM | 2000 µg/mL (≈ 3.89 mM) | 9 nM | 
40 | O=C(CCCOc1ccc2[nH]c3nc(O)nc-3cc2c1)N1CCN(C(c2ccc(F)cc2)c2ccc(F)cc2)CC1 | 130 nM | < 10000 µg/mL | 0.3 nM | 
41 | CC(C)(C)OC(=O)N1CCN(C(=O)CCCOc2ccc3[nH]c4nc(O)nc-4cc3c2)CC1 | 270 nM | < 10000 µg/mL | 0.3 nM | 
42 | O=C(CCCOc1ccc2[nH]c3nc(O)nc-3cc2c1)N1CCN(Cc2ccc3c(c2)OCO3)CC1 | 330 nM | 10000 µg/mL (≈ 20.4 mM) | 0.9 nM | 
43 | O=C(CCCOc1ccc2[nH]c3nc(O)nc-3cc2c1)N1CCN(C2CCCCCC2)CC1 | 750 nM | > 10000 µg/mL | 0.9 nM | 
44 | O=C(CCCCOc1ccc2[nH]c3nc(O)nc-3cc2c1)N1CCN(Cc2ccccc2)CC1 | 47 nM | > 10000 µg/mL | 0.08 nM | 
45 | CCCC(CCC)CN1CCN(C(=O)CCCOc2ccc3[nH]c4nc(O)nc-4cc3c2)CC1 | 680 nM | < 10000 µg/mL | 0.4 nM | 
46 | O=C(CCCOc1ccc2[nH]c3nc(O)nc-3cc2c1)N1CCN(Cc2cccs2)CC1 | 380 nM | > 10000 µg/mL | 0.7 nM | 
47 | O=C1CN2Cc3cc(OCCCC(=O)N4CCN(CC5CCCCC5)CC4)ccc3N=C2N1 | 7230 nM | > 5000 µg/mL | 6 nM | 
48 | COC(=O)C1CCN(c2ccc3[nH]c4nc(O)nc-4cc3c2)CC1 | 280 nM | < 10000 µg/mL |  | 
49 | O=C(CCCOc1ccc2[nH]c3nc(O)nc-3cc2c1)NC1CN2CCC1CC2 (stereo not given) | 12400 nM | > 10000 µg/mL | 40 nM | 
50 | O=C(CCCOc1ccc2[nH]c3nc(O)nc-3cc2c1)N1CCN(Cc2ccc(C(F)(F)F)cc2)CC1 | 2110 nM | < 10000 µg/mL | 0.4 nM | 
51 | COc1ccc(CN2CCN(C(=O)CCCOc3ccc4[nH]c5nc(O)nc-5cc4c3)CC2)cc1 | 520 nM | > 10000 µg/mL | 3 nM | 
52 | Cn1c(O)nc2nc3ccc(OCCCC(=O)N4CCN(Cc5ccccc5)CC4)cc3cc21 | > 59100 nM | > 10000 µg/mL | 30 nM | 
53 | O=C(CCCOc1ccc2[nH]c3nc(O)nc-3cc2c1)N1CCN(C(c2ccccc2)c2ccccc2)CC1 | 62 nM | < 10000 µg/mL | 3 nM | 
54 | O=C(CCCOc1ccc2[nH]c3nc(O)nc-3cc2c1)N1CCN(c2ccccc2)CC1 | 50 nM | < 10000 µg/mL | 2 nM | 
55 | Oc1nc2cc3cc(N4CCN(c5ccccc5)CC4)ccc3[nH]c-2n1 | 8060 nM | < 10000 µg/mL | 5000 nM | 
56 | O=C(CCCOc1ccc2[nH]c3nc(O)nc-3cc2c1)N1CCN(CC2CCCC2)CC1 | 1300 nM | > 10000 µg/mL | 0.5 nM | 
